Measurements from paper PMC2233905 (The Journal of General Physiology, 2004).

Experiments:
hEag1 channels [1] = target: T1, hEag1 channels (Homo sapiens, UniProt O95259); assay: Inside-out patch recordings of hEag1 currents; type: cell-based; details: for rate of block: inside-out, 500 nM astemizole
T1 sequence (O95259 1-989): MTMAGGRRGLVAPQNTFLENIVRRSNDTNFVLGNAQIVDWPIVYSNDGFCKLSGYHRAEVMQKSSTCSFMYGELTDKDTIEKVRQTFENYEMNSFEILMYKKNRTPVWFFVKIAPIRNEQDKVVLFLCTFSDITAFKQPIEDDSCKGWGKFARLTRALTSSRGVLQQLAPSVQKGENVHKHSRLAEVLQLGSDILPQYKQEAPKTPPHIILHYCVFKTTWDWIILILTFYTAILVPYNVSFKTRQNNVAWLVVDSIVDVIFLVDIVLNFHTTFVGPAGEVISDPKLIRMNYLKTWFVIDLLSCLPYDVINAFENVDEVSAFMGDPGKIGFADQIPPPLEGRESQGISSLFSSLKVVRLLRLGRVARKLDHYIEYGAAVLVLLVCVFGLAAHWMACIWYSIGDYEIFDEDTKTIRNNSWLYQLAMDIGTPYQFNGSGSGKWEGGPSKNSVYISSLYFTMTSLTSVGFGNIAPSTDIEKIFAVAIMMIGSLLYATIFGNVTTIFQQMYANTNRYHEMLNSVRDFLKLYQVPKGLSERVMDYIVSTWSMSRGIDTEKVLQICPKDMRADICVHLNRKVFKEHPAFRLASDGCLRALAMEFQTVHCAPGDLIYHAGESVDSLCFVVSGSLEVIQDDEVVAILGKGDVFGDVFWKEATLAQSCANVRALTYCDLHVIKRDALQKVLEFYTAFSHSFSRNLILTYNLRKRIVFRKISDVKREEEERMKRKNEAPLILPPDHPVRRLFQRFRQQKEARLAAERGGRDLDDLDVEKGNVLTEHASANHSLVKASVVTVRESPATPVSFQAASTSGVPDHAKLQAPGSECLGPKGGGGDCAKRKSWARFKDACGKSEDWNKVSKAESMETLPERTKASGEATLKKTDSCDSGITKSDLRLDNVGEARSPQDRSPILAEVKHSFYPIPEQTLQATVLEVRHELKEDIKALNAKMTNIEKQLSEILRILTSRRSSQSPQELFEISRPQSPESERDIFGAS
In short: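 Inside-out patches from hEag1-expressing cells at room temperature. Pipette: 145 NaCl, 5 KCl, 3 CaCl2, 1 MgCl2, 10 HEPES/NaOH pH 7.4. Successive 6-s pulses at 80 mV with drug applied for 2.5 s. Current ratios to preapplication traces were fitted with a single exponential to give the block time constant.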

hEag1 channels [2] = target: T1, hEag1 channels; assay: Outside-out patch recordings of hEag1 currents; type: cell-based
In short: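 Outside-out patches from hEag1-expressing cells at room temperature. Successive 6-s recordings at 80 mV; drug applied to the extracellular face for 2.5 s, then removed. Currents were divided point-wise by control traces, and the time course was fitted with a single exponential to give the block or equilibration time constant and the steady-state fraction blocked.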

hEag1 channels [3] = target: T1, hEag1 channels; assay: Cell-attached patch recordings of hEag1 currents, drug in bath; type: cell-based; details: 140 mM external K+, 60 mV
In short: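 hEag1-expressing cells grown 24–72 h on poly-L-lysine-coated coverslips; cell-attached patches at room temperature. Bath held 140 mM K+; pipette held control external solution (160 NaCl, 2.5 KCl, 2 CaCl2, 1 MgCl2, 10 HEPES, pH 7.4) without glucose. 1-s steps to 60 mV from −70 mV were recorded before, during and after washout of bath-applied drug.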

hEag1 channels [4] = target: T1, hEag1 channels; assay: hEag1 channels expressed in Xenopus oocytes; type: cell-based
Kv4.2 = target: T2, Kv4.2 (Homo sapiens, UniProt Q9NZV8); assay: Kv4.2 channels; type: cell-based; details: concentrations up to 10 μM, unpublished data
T2 sequence (Q9NZV8 1-630): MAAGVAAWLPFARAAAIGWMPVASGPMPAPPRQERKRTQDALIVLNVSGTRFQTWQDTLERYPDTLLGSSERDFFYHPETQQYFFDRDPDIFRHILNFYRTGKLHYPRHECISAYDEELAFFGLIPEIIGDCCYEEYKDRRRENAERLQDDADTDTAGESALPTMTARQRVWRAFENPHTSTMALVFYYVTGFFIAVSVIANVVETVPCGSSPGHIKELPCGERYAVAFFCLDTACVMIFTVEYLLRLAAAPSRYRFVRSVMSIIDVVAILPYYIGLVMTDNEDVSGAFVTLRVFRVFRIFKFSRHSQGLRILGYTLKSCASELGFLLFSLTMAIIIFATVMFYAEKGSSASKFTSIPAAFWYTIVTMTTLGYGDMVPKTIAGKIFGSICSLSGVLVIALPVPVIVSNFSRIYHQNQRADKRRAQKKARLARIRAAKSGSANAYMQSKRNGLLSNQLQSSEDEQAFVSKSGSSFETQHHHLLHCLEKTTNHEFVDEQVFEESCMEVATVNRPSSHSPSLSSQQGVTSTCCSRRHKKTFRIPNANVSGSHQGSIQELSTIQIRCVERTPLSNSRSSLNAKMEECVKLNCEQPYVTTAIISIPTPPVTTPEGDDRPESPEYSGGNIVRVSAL

cloned HERG = details: HEK-293 cells; ref Zhou et al., 1999; cited from earlier work
[5] = ref Fischer et al., 1997, 1998; cited from earlier work
cardiac IsK currents = details: concentrations up to 10 μM; ref Suessbrich et al., 1996; cited from earlier work
[6] = test system: IRK1 inward rectifier K^+ channels; details: concentrations up to 10 μM; ref Suessbrich et al., 1996; cited from earlier work
Kv1.1 = details: concentrations up to 10 μM; ref Suessbrich et al., 1996; cited from earlier work
[7] = test system: outward currents of ventricular cardiomyocytes; details: concentrations <10 μM; ref Berul and Morad, 1995; cited from earlier work
[8] = test system: Eag-like channels 2 (hELK2); details: ref Becchetti et al., 2002; cited from earlier work
breast cancer cells = details: ref Ouadid-Ahidouch et al., 2001; cited from earlier work

- time constant of block in inside-out patches (hEag1 channels [1]; bath pH 6.0, pipette pH 7.4, 80 mV): 387 ms
- reversal of block on 2-s washout during the depolarization (hEag1 channels [1]; inside-out patches): did not recover
- rate of block (hEag1 channels [1]; pHint 6.4): 6.7 ± 2 s⁻¹
- rate of block (hEag1 channels [1]; pHint 7.4): 2.8 ± 0.2 s⁻¹
- time constant of block (equilibration of neutral drug) in outside-out patches (hEag1 channels [2]; bath pH 6.0, pipette pH 7.4): 1.7 s
- rate of the equilibration process across the membrane (hEag1 channels [2]; outside-out, bath pH 6.0): 0.6 s⁻¹
- block of channels in cell-attached patches by bath application (hEag1 channels [3]): blocked
- IC50 (hEag1 channels [4]): ~1500 nM
- effect on current (Kv4.2): no significant effects
Compound: COc1ccc(CCN2CCC(Nc3nc4ccccc4n3Cc3ccc(F)cc3)CC2)cc1 [astemizole]
- IC50 (cloned HERG): 0.9 nM
- pK a1 [5]: 5.6
- pK a2 [5]: 8.5
- effect on current (cardiac IsK currents): no significant effects
- effect on current [6]: no significant effects
- effect on current (Kv1.1): no significant effects
- effect on currents [7]: no effects
- sensitivity to astemizole [8]: not sensitive
- effect on proliferation rate (breast cancer cells): significant reduction
